Data set [1] has as its system Bsep, Mdr2, Ost-β, Sult2a1, Shp, Ntcp. In words: Hepatic gene expression in gavaged mice. In kind it is in vivo, mouse. The method, boiled down:
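Female C57BL6 mice aged 7–8 weeks were gavaged twice daily for 2 days with 200 μL 20% cyclodextrin, 50 mg/kg cholic acid, or cholic acid plus 500 mg/kg test compound. Livers were harvested at 4 pm on day 2 after an 8-h fast, and hepatic gene expression was measured. Data are mean ± SEM, n = 6, by one-way ANOVA.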

The next data set has as its system BSEP, SHP. In words: BSEP and SHP gene expression in primary human hepatocytes. The settings on record: 50 μM, 24 hours. The data set is classed as cell-based.
The test system of another data set is BSEP, SHP, CYP7A1. In kind it is cell-based, human. Conditions: 50 μM, 24 hours; for induction of BSEP gene expression: scrambled siRNA group; for repression of CYP7A1 expression: siScramble group; for induction of SHP gene expression: siScrambled group, versus vehicle.
For a further data set, the target named is T1, FXRα2 (Homo sapiens, UniProt Q96RI1).
T1 sequence (Q96RI1 1-472 isoform Q96RI1-2): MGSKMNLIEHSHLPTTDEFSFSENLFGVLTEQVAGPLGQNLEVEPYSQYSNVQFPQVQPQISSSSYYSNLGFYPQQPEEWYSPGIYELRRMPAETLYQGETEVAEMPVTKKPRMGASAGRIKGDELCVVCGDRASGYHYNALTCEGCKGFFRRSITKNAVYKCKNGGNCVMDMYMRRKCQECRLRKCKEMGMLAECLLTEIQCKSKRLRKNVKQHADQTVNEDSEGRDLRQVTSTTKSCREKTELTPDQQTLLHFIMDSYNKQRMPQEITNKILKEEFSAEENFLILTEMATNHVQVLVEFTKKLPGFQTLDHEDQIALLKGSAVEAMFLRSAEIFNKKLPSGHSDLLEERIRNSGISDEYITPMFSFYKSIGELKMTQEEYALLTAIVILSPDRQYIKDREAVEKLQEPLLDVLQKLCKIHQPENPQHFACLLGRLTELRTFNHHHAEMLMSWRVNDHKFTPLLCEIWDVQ
T1 sequence (P19793 1-462 partner): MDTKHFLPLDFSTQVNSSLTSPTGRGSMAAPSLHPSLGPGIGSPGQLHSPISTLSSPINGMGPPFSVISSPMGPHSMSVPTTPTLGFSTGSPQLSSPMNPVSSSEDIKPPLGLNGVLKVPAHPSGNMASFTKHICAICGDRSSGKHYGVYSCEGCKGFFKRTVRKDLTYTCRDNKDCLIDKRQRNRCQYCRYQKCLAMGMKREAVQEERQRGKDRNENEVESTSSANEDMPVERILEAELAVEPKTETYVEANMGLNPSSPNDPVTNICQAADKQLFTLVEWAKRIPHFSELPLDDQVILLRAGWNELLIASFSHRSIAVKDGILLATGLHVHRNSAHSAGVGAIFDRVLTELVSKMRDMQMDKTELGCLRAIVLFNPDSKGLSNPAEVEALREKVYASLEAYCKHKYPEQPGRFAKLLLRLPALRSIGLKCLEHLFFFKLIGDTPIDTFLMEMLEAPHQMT
The data set is classed as cell-based. The settings on record: for FXR transactivation relative to vehicle-treated control: 50 μM compound; for FXR transactivation relative to vehicle-treated control / pEC50: 24 hours; for pEC50: read-out: EC50 of FXR transactivation, agonist mode, 0-100 μM.

A further data set has as its target T2, FXR-LBD (Homo sapiens, UniProt Q96RI1).
T2 sequence (Q96RI1 244-472 isoform Q96RI1-2): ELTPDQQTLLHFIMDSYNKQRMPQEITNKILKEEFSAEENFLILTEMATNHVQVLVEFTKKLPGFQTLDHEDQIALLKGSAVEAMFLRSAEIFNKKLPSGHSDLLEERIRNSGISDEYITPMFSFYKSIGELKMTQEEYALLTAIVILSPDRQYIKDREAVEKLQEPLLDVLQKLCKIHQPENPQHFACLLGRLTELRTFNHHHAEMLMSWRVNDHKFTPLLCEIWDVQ
In words: HTRF cofactor. The data set is classed as biochemical. The settings on record: for CDCA-mediated recruitment of SRC-1 peptide to FXR-LBD: 9 or 100 μM CDCA, 0-600 μM compound, dose-dependent; for recruitment of SRC-1 peptide to FXR-LBD by compound alone: agonist mode, no CDCA. A general note: In TR-FRET formats the signal depends on donor and acceptor labels being close together.

The subject of data set [2] is FGF19. In words: Secreted FGF19 in Huh7 cell culture media. The data set is classed as cell-based, human. The settings on record: for levels of secreted FGF19: 0.5 μM GW4064. The method, boiled down: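 Huh7 cells were incubated for 24 h with 0.5 μM GW4064 plus 0–100 μM test compound. FGF19 secreted into the culture medium was then assayed. Data are mean ± SEM, n = 3, by one-way ANOVA.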

The subject of data set [3] is FXR-mediated bile acid efflux in Huh7 cells. In words: Huh7 3H-taurocholic acid efflux. The data set is classed as cell-based, human. The method in brief: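 Huh7 cells were pretreated overnight with vehicle or 0.5 μM GW4064 with or without 25–50 μM test compound. Cells were washed for 1.5 h, then ³H-taurocholic acid efflux over 5 min was measured. Data are mean ± SEM, n = 3, by one-way ANOVA.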

Data set [4] relates to BSEP. In words: BSEP protein western blot in Huh7 cells. The data set is classed as cell-based, human. The settings on record: 0.5 μM GW4064, 24 hours. Background: A western blot detects proteins with antibodies after separation by electrophoresis.
The nature of data set [5]: Serum bile acid concentrations in gavaged mice. The data set is classed as in vivo, mouse. The settings on record: CA+PM5S co-gavaged mice versus vehicle or CA groups. The method in brief:
(§1)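 Female C57BL6 mice aged 7–8 weeks were orally gavaged twice daily for 2 days (day 1 at 5:30 and 10:30 pm; day 2 at 8:30 am and 1:30 pm). Groups received 200 μL 20% cyclodextrin, 50 mg/kg cholic acid, or cholic acid plus 500 mg/kg test compound. After an 8-h fast, serum was collected at 4 pm on day 2 and analysed by UPLC/MSMS. Data are mean ± SEM, n ≥ 6, by one-way ANOVA.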

In another data set the test system is NTCP. Conditions: NTCP-transfected Xenopus laevis oocytes ref 19; cited from earlier work.
The nature of data set [6]: Serum PM5S in gavaged mice by UPLC/MSMS. In kind it is in vivo, mouse. The method, boiled down:
as §1

A further data set deals with SHP and MDR3. In words: SHP and MDR3 gene expression in Huh7 cells. The data set is classed as cell-based, human. The settings on record: 0-100 μM PM5S, 0.5 μM GW4064, 24 hours. The method in brief:
(§2)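 Relative mRNA was quantified by qPCR. Data are mean ± SEM, n = 3, by one-way ANOVA against the agonist-alone or vehicle group.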

Data set [7] relates to BSEP. In words: BSEP gene expression in Huh7 cells. The data set is classed as cell-based, human. The method in brief:
as §2

Data set [8] has as its system primary human hepatocytes. Conditions: primary human hepatocytes ref 19; cited from earlier work.
Data set [9] has as its system BSEP. Conditions: X. laevis oocytes expressing BSEP ref 20; cited from earlier work.
Data set [10] concerns FGF19. In words: FGF19 gene expression in Huh7 cells. Conditions: 25-100 μM PM5S, 0.5 μM GW4064, 24 hours. The data set is classed as cell-based, human. The method, boiled down:
as §2

pEC50: −log10 of the molar value. Counter-ions that a name gives are not always drawn.

With `C[C@H](CCC(=O)O)[C@H]1CC[C@H]2[C@@H]3[C@H](O)C[C@@H]4C[C@H](O)CC[C@]4(C)[C@H]3C[C@H](O)[C@]12C` [CA, cholic acid, reference compound], the “Hepatic gene expression levels of Bsep, Mdr2, Ost-β, and Sult2a1” value in data set [1] (CA group, 50 mg/kg versus vehicle) is listed as “significantly induced”.
In the case of `C[C@H](CCC(=O)O)[C@H]1CC[C@H]2[C@@H]3[C@H](O)C[C@@H]4C[C@H](O)CC[C@]4(C)[C@H]3CC[C@]12C` [CDCA, chenodeoxycholic acid, reference compound], the BSEP expression induction in the data set on BSEP, SHP was 7.5 fold. Besides, in the data set on BSEP, SHP, CYP7A1, the “induction of BSEP gene expression” value was 390%, the “repression of CYP7A1 expression” value is recorded as above 90% and the “induction of SHP gene expression” value was determined as 481%.
As to `C[C@H](O)[C@H]1CC[C@H]2[C@@H]3CC[C@H]4C[C@@H](OS(=O)(=O)[O-])CC[C@]4(C)[C@H]3CC[C@]12C.[Na+]` [EPAS, epiallo-pregnanediol 3-sodium sulfate], at FXRα2, the “activity of FXR in presence of CDCA” value is “inhibited”; the “FXR transactivation relative to vehicle-treated control” value came out at 183%; the pEC50 (as a rule, −log10 of the EC50, conventionally taken in molar units) is 4.65. In addition, on FXR-LBD, the “CDCA-mediated recruitment of SRC-1 peptide to FXR-LBD” value (“CDCA-mediated recruitment” for short) was “inhibited” and the “recruitment of SRC-1 peptide to FXR-LBD by compound alone” value (from here on “recruitment … by compound alone”) is given as “unable to induce”.
In the case of `CC(=O)C1CCC2C3CC[C@@H]4C[C@@H](OS(=O)(=O)O)CC[C@]4(C)C3CC[C@]12C` (stereo partly drawn) [EPS, epipregnanolone sulfate], at FXRα2, the “activity of FXR in presence of CDCA” value was “inhibited”, the “FXR transactivation relative to vehicle-treated control” value is 125% and the pEC50 was 4.82. In addition, on FXR-LBD, the “CDCA-mediated recruitment” value is reported as “inhibited” and the “recruitment … by compound alone” value was “unable to induce”.
As for `CC(C)c1onc(-c2c(Cl)cccc2Cl)c1COc1ccc(/C=C/c2cccc(C(=O)O)c2)c(Cl)c1` [GW4064, reference compound], in the data set on FGF19 [2] (0.5 μM GW4064, 24 hours), the “increase in secreted FGF19” value turned out to be 2.8 fold. The 3HTC efflux entry in data set [3] (0.5 μM GW4064 overnight, relative to vehicle) is given as “significantly increased”. In the data set on BSEP [4] (relative to vehicle), the “increase in BSEP protein levels” value amounted to 1.5 fold.
For the compound `CC(=O)[C@H]1CC[C@H]2[C@@H]3CC[C@H]4C[C@@H](OS(=O)(=O)O)CC[C@]4(C)[C@H]3CC[C@]12C` [PM5S, epiallopregnanolone sulfate], the “serum CA levels” value in data set [5] is recorded as “significantly raised”. Moreover, the “taurocholate uptake by NTCP” value in the data set on NTCP is recorded as “competitively inhibit”. In the data set with BSEP, SHP, the BSEP expression result was “modestly increased” and the SHP expression induction entry is “to a lesser extent than CDCA”. Moreover, the “Serum PM5S mean concentration ± SEM” value in data set [6] (mice gavaged 50 mg/kg cholic acid + 500 mg/kg PM5S twice daily for 2 days) was 3208.6 ± 1847.1 µM. Moreover, the “Serum PM5S mean concentration ± SEM” value in [6] (mice gavaged 50 mg/kg cholic acid twice daily for 2 days) turned out to be 10.7 ± 9.6 µM. In the data set with SHP and MDR3, the “GW4064-mediated SHP and MDR3 gene expression” value was “significantly abrogated”. Also, the “CDCA-mediated BSEP expression” value with BSEP [7] (all PM5S concentrations tested, 50 μM CDCA, 24 hours) is “significantly reduced”. The “GW4064-mediated BSEP gene expression” value in the data set with BSEP [7] (increasing PM5S doses (0-100 μM), 0.5 μM GW4064, 24 hours) was “completely abolished”. In addition, the “Na+-dependent and Na+-independent influx of taurocholate” value in data set [8] is reported as “reduce”. Further, the “efflux of bile acids” value in the data set with BSEP [9] is given as “reduce the efflux”. Further, in data set [1] (CA+PM5S group compared to CA group), the “induction of Bsep and Mdr2 expression” value is given as “significantly abrogated”. Besides, in data set [1] (CA+PM5S, CA and vehicle groups), the “Shp and Ntcp expression levels” value was “no differences”. Besides, the “GW4064-mediated FGF19 gene expression” value in the data set on FGF19 [10] is listed as “significantly reduced”. At FXRα2, the “PM5S concentrations abrogating CDCA-mediated FXR transactivity” value is at least 5 µM, the “FXR transactivation relative to vehicle-treated control” value stood at 182% and the pEC50 was below 4.08. Also, in the data set on FGF19 [2] (50 μM and 100 μM PM5S), the “levels of secreted FGF19” value is reported as “reaching significance”. Further, the “levels of secreted FGF19” value with FGF19 [2] (cotreatment with 10 μM and 25 μM PM5S) is “trend towards a reduction”. In [3] (cotreated with 25 or 50 μM PM5S, 0.5 μM GW4064), the “GW4064-induced increase in 3HTC efflux” value is “abolished”. Moreover, the “GW4064-mediated BSEP protein expression” value in the data set on BSEP [4] (10 μM PM5S) is “inhibited”. Also, the BSEP protein expression entry with BSEP [4] (25-100 μM PM5S) is “completely abolished”. Moreover, in the data set on BSEP, SHP, CYP7A1, the “induction of BSEP gene expression” value was determined as 160%, the “repression of CYP7A1 expression” value is listed as above 90% and the “induction of SHP gene expression” value stood at 200%. In addition, on FXR-LBD, the “CDCA-mediated recruitment” value was “able to inhibit” and the “recruitment … by compound alone” value is reported as “unable to potentiate”.
